{"source": "ChEMBL document CHEMBL1123735", "about": "(J Med Chem, 1987)", "key": {"[1]": {"species": "Cavia porcellus", "test": "Antimuscarinic activity was assayed for its ability to block the acetyl-choline induced contraction of the guinea pig ileum", "format": "functional"}, "[2]": {"species": "Rattus norvegicus", "test": "Inhibition of carbachol-induced release of alpha-amylase from pancreatic acini from rat was determined", "format": "functional", "conditions": "read-out: I50", "outline": "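Dispersed acini from male Sprague–Dawley rat pancreas (collagenase 0.8 mg/mL, three incubations), in DMEM with 0.2% albumin, 0.01% trypsin inhibitor, 0.09% theophylline under O2; viability >99%. Incubated with graded antagonist plus 10⁻⁵ M carbachol; secreted α-amylase by Phadebas assay; I50 by curve fitting.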"}, "[3]": {"target": "Muscarinic acetylcholine receptor", "test": "Inhibit the binding of [N-mnethyl-3H]-scopolamine [3H]-NMS) to Muscarinic acetylcholine receptor of human IRM-30 neuroblastoma cells"}, "[4]": {"species": "Rattus norvegicus", "test": "Compound was tested for decrease in rate of lever pressing by rat", "format": "functional", "outline": "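Male Sprague–Dawley rats (350 g) lever-pressing for food on a 10-response schedule; sessions 30 min or 50 food presentations. Drug given intraperitoneally 30 min before session; saline controls. Mean ± SEM of single or duplicate determinations in four to six rats; I50 in mol/kg for rate decrease.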"}}, "data": [{"smiles": "CCN(CC)CCOC(=O)C(c1ccccc1)c1ccccc1", "note": "[ADIPHENINE]", "values": [{"measurement": "Kb", "setting": "[1]", "result": 92, "unit": "nM"}, {"measurement": "Kb", "setting": "[1]; read-out: pA2 (converted)", "result": 79.4, "unit": "nM"}, {"measurement": "IC50", "setting": "[2]", "result": 350, "unit": "nM"}]}, {"smiles": "CCN(CC)CCOC(=O)C(C)(c1ccccc1)c1ccccc1", "note": "[APROFENE]", "values": [{"measurement": "Kb", "setting": "[1]", "result": 3.1, "unit": "nM"}, {"measurement": "Kb", "setting": "[1]; read-out: pA2 (converted)", "result": 3.16, "unit": "nM"}, {"measurement": "Ki", "setting": "[3]", "result": 23, "unit": "nM"}, {"measurement": "IC50", "setting": "[2]", "result": 11, "unit": "nM"}]}, {"smiles": "CN1[C@@H]2CC[C@H]1C[C@@H](OC(=O)C(CO)c1ccccc1)C2", "note": "(stereo partly drawn) [ATROPINE]", "values": [{"measurement": "Kb", "setting": "[1]", "result": 2, "unit": "nM"}, {"measurement": "Kb", "setting": "[1]; read-out: pA2 (converted)", "result": 2, "unit": "nM"}, {"measurement": "IC50", "setting": "[2]", "result": 51, "unit": "nM"}, {"measurement": "I50", "setting": "[4]", "result": "2.3e-05", "unit": "M/kg"}]}, {"smiles": "CN1CC2CC(OC(=O)C(C)(c3ccccc3)c3ccccc3)CC1C2", "note": "(stereo not drawn) [AZAPROPHEN]", "values": [{"measurement": "Ki", "setting": "[3]", "result": 0.27, "unit": "nM"}, {"measurement": "IC50", "setting": "[2]", "result": 0.068, "unit": "nM"}, {"measurement": "I50", "setting": "[4]", "result": "1.9e-05", "unit": "M/kg"}]}, {"smiles": "CCN(CC)CCOC(=O)C(O)(c1ccccc1)c1ccccc1", "note": "[BENACTYZINE]", "values": [{"measurement": "IC50", "setting": "[2]", "result": 30, "unit": "nM"}]}, {"smiles": "CN1CCN(CC(=O)N2c3ccccc3C(=O)Nc3cccnc32)CC1", "note": "[PIRENZEPINE]", "values": [{"measurement": "Kb", "setting": "[1]", "result": 50000, "unit": "nM"}, {"measurement": "Kb", "setting": "[1]; read-out: pA2 (converted)", "result": 50100, "unit": "nM"}, {"measurement": "IC50", "setting": "[2]", "result": 2800, "unit": "nM"}]}]}
